Experimental data pooled from the literature.
Compare with care: the assays were run in different laboratories.
Target: Muscarinic acetylcholine receptor M2 (CHRM2, Homo sapiens, UniProt P08172)
Sequence (P08172 1-466, as in one of the studies): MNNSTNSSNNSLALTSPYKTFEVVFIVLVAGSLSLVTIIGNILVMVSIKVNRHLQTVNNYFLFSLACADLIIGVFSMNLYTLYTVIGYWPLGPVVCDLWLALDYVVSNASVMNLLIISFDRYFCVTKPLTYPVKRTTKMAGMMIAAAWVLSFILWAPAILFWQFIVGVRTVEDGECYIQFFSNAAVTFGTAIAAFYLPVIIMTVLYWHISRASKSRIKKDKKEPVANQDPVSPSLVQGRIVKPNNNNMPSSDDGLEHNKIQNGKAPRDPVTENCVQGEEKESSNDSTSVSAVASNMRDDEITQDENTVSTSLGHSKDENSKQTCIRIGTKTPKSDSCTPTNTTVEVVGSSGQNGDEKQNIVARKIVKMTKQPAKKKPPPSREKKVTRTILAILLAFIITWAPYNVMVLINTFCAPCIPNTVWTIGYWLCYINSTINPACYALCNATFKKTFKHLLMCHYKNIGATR

CCCCN1CCC(COC(=O)c2ccc(N)c(OCF)c2)CC1  Ki (cell-free assay, radioligand): > 10 µM
COc1ccnc(Oc2ccc(-c3c(C)c(=O)[nH]c(=O)n3C)c(C)c2)c1C(F)(F)F  Ki (ligand displacement, radioligand): 6.9 µM
CCn1c(-c2nc3ccc(C(=O)N4CCCC(N)C4)cc3n2C)cc2ccccc21 (centres unmarked)  IC50 (calcium signal, antagonist, fluorescence): > 15.8 µM
CC[C@@H]1SC2(CCN(C)CC2)NC1=O  EC50 (calcium signal, agonist): > 50 µM
CCN(C(=O)C1CCN(S(=O)(=O)c2ccc3[nH]ncc3c2)CC1)[C@H](C)c1ccccc1  EC50 (calcium signal, agonist): > 30 µM
CCn1c(-c2nc3cc(C(=O)N4CCC[C@@H](N)C4)cc(OC)c3n2C)cc2cccnc21  EC50 (calcium signal, agonist): > 15.8 µM
CCOCc1nc(O)c(-c2nnc(Cc3ccc(Cl)cn3)o2)c(O)c1-c1c(OC)cccc1OC  IC50 (ligand displacement, radioligand): > 30 µM
Cc1cc(Oc2nccc3occc23)ccc1-c1c(C)c(=O)[nH]c(=O)n1C1CC1  Ki (ligand displacement, radioligand): 7.7 µM
